Measurements as given in ChEMBL document CHEMBL1157305, “Serotonergic activity-guided phytochemical investigation of the roots of Angelica sinensis” (J Nat Prod, 2006).

Tests used:
[1] = biological target: T1, 5-hydroxytryptamine receptor 7 (Homo sapiens, UniProt P34969); assay: Displacement of [3H]LSD from human recombinant 5HT7 receptor expressed in CHO cells at 100 uM by liquid scintillation counting relative to control; type: cell-based
In short: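 Membranes from confluent human 5-HT7-transfected CHO cells were lysed in hypotonic buffer at 4 °C and homogenized in TEM buffer. Protein was measured by Lowry. Binding used [3H]LSD (5 nM) in 75 mM Tris-HCl, 1.25 mM MgCl2, 1 mM EDTA, pH 7.4, for 1 h at 37 °C. Samples were filtered on PEI-presoaked filters and counted by liquid scintillation. Nonspecific binding was defined with 250 nM 5-HT.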

[2] = biological target: T1, 5-hydroxytryptamine receptor 7; assay: Displacement of [3H]LSD from human recombinant 5HT7 receptor expressed in CHO cells by liquid scintillation counting; type: cell-based
In short: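 Membranes from confluent CHO cells stably carrying human 5-HT7, grown in Ham's F-12 with 10% FBS. Cells lysed in hypotonic Tris/MgCl2/EDTA buffer at 4 °C, and membranes washed in TEM buffer. Incubated with 5 nM [3H]LSD for 1 h at 37 °C in 75 mM Tris-HCl, 1.25 mM MgCl2, 1 mM EDTA, pH 7.4. Filtered, then counted by scintillation. Nonspecific binding defined with 250 nM 5-HT. IC50 is the concentration giving 50% inhibition of binding.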

T1 sequence (P34969 whole entry): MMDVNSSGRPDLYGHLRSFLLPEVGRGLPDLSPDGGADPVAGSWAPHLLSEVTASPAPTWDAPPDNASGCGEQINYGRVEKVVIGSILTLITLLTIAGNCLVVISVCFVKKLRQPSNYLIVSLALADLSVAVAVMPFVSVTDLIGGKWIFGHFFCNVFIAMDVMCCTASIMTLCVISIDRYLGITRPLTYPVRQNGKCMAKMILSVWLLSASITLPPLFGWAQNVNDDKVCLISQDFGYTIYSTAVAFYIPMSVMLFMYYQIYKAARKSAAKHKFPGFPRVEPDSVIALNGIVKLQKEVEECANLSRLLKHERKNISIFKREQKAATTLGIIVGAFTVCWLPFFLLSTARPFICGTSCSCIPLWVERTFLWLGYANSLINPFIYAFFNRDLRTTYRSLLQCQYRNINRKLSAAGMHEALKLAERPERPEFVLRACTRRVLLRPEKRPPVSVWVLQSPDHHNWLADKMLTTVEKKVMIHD

SMILES | inhibition [1] [%] | IC50 [2] [µM]
C/C=C(/C)C(=O)OC(C)CCC1OC(=O)c2ccccc21 (stereo not given) | 21 | 
C=C[C@@H](O)C#CC#C[C@@H](O)/C=C\CCCCCCCCOC(C)=O | 49 | 118
COc1cc(C=O)ccc1O | 0 | 
CCC/C=C1\OC(=O)C2=CC3CCC21[C@]1(OC(=O)c2ccccc21)[C@@H]3CCC (stereo not given in full) | 19 | 
CCC/C=C1\OC(=O)C2=C1CCC(O)C2OC (stereo not given) | 36 | 
C=C[C@@H](O)C#CC#C[C@@H](O)/C=C\CCCCCCC [FALCARINDIOL] | 61 | 118
CCCCNS(=O)(=O)c1ccccc1 | 0 | 
CCCCCCC/C=C\[C@H](O)C#CC#C[C@@H](O)CC | 5 | 
CC[C@H](/C=C/[C@@H](C)[C@H]1CC[C@H]2[C@@H]3CC=C4C[C@@H](O)CC[C@]4(C)[C@H]3CC[C@]12C)C(C)C | 0 | 
C=C[C@H](O)C#CC#C[C@@H](O)C1OC1CCCCCCC (stereo not given in full) | 36 | 
COc1cc(/C=C/C(=O)OCC(O)C(OC)c2ccc(O)c(OC)c2)ccc1O (stereo not given) | 31 | 
CCCCCCC/C=C\[C@H](O)C#CC#CC(=O)CCOC | 69 | > 150
CC(C)=CCOc1c2occc2cc2ccc(=O)oc12 | 57 | 
CCC/C=C1\OC(=O)c2ccccc21 [Z-butylidenephthalide] | 46 | 127
COc1cc(/C=C/C(=O)O)ccc1O | 41 | 
CCC/C=C1\OC(=O)C2=C1CC[C@@H](O)[C@@H]2O | 0 | 
CCC/C=C1\OC(=O)C2=C1CCC=C2 | 33 | 
COc1cc(/C=C/C(=O)OCCc2ccc(O)cc2)ccc1O | 71 | 47.6
CC/C=C\C/C=C\C/C=C\CCCCCCCC(=O)OCC(O)COC(=O)CCCCCCCC/C=C\C/C=C\C=C\CC (stereo not given) | 0 | 
CCC/C=C1\OC(=O)C23C=CCCCC12C1(OC(=O)c2ccccc21)C3CCC (stereo not given) | 24 | 
